Assay results as given in ChEMBL document CHEMBL1136225, “Selective 3-amino-2-pyridinone acetamide thrombin inhibitors incorporating weakly basic partially saturated heterobicyclic P1-arginine mimetics” (Bioorg Med Chem Lett, 2003).

Experiments:
[1] = pKa value was determined; type: physicochemical
Coagulation factor X = Coagulation factor X (Homo sapiens, UniProt P00742); experiment: Inhibitory activity against coagulation factor X
In short: (§1)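 Amidolytic enzyme assays with chromogenic substrates for thrombin, trypsin and factor Xa; Ki derived from IC50 by Cheng–Prusoff, or from reaction velocity equations with and without inhibitor using the relevant Km.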

Homo sapiens [2] = species on record: Homo sapiens; experiment: Concentration required to double the activated partial thromboplastin time in human plasma; type: functional
In short: (§2)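 Standard clotting assays (APTT, PT and TT) run in human plasma; value is the inhibitor concentration required to double each clotting time.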

Homo sapiens [3] = species on record: Homo sapiens; experiment: Concentration required to double the thrombin time in human plasma; type: functional; in short: as §2
[4] = biological target: T1, Serine protease 1 (Bos taurus) (UniProt P00760); experiment: Selectivity for inhibition of thrombin to that of trypsin
T1 sequence (whole entry): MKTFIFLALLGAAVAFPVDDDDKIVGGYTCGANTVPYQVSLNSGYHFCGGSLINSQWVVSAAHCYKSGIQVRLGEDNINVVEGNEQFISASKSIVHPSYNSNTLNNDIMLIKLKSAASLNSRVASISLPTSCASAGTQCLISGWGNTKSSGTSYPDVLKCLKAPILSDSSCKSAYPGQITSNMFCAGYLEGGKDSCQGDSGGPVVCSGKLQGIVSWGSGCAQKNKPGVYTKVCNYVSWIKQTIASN
In short: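 Selectivity expressed as Ki(trypsin)/Ki(thrombin), with both Ki values from chromogenic-substrate amidolytic assays.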

Homo sapiens [5] = species on record: Homo sapiens; experiment: Concentration required to double the prothrombin time in human plasma; type: functional; in short: as §2
Prothrombin = Prothrombin (Homo sapiens, UniProt P00734); experiment: Inhibitory activity against thrombin; in short: as §1
Serine protease 1 [6] = biological target: T2, Serine protease 1 (Bos taurus, UniProt P00760); experiment: Inhibitory activity against Trypsin; in short: as §1
T2 sequence (P00760 whole entry): T1 sequence (whole entry)

Serine protease 1 [7] = biological target: T2, Serine protease 1; experiment: Inhibitory activity was evaluated against Trypsin; Inactive; in short: as §1
Serine protease 1 [8] = biological target: T2, Serine protease 1; experiment: Inhibitory activity against Trypsin; Inactive; in short: as §1

Sequence of Coagulation factor X (P00742 41-179 limits assumed): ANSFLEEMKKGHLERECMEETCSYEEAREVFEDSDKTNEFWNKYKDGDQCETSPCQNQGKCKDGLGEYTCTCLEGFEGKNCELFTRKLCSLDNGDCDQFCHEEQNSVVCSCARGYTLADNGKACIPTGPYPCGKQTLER
Sequence of Coagulation factor X (P00742 235-488 limits assumed): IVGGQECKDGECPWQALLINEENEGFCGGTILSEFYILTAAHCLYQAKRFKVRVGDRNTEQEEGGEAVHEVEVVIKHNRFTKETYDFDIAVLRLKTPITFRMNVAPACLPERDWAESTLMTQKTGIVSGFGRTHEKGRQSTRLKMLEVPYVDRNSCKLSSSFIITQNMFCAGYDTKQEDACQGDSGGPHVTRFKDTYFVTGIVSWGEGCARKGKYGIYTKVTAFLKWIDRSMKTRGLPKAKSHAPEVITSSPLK

SMILES	pKa [1]	Ki (Coagulation factor X) [µM]	Concentration (Homo sapiens [2]) [µM]	Concentration (Homo sapiens [3]) [µM]	Selectivity [4]	Concentration (Homo sapiens [5]) [µM]	Ki (Prothrombin) [µM]	Ki (Serine protease 1 [6]) [µM]	Ki (Serine protease 1 [7])	Ki (Serine protease 1 [8]) [µM]
Cc1ccc(NS(=O)(=O)Cc2ccccc2)c(=O)n1CC(=O)NC1CCc2nc(N)sc2C1 (stereo unspecified)	6.1									
Cc1ccc(NS(=O)(=O)Cc2ccccc2)c(=O)n1CC(=O)NC1CCc2n[nH]cc2C1 (stereo unspecified)	3.7	99	272	105	93	> 400				
Cc1ccc(NS(=O)(=O)Cc2ccccc2)c(=O)n1CC(=O)NCc1ccc2[nH]ncc2c1							0.0087			
Cc1ccc(NS(=O)(=O)Cc2ccccc2)c(=O)n1CC(=O)NCC1CCc2nc(N)sc2C1 (stereo unspecified)		106	121	44		334	2.5			
Cc1ccc(NS(=O)(=O)Cc2ccccc2)c(=O)n1CC(=O)NC1CCc2nn(C)cc2C1 (stereo unspecified)	3.2	90.2	> 200	375	32	> 400		807		
Cc1ccc(NS(=O)(=O)Cc2ccccc2)c(=O)n1CC(=O)NCC1CCc2n[nH]cc2C1 (stereo unspecified)	4	103	20.5	5.2		30.6	0.17		Not Active	
Cc1ccc(NS(=O)(=O)Cc2ccccc2)c(=O)n1CC(=O)NCC1CCc2nc(N)ncc2C1 (stereo unspecified)		87.3	219	84		> 400	6.9			640
Cc1ccc(NS(=O)(=O)Cc2ccccc2)c(=O)n1CC(=O)NCC1CCc2nn(C)cc2C1 (stereo unspecified)	3.6	95	318	105	47	> 400	11.8	557		
